Measurements: publication PMC4293705 (ChemPlusChem, 2012)
“And” between values parts separate entries of the source, which are not always exact repeats. Identical values can stand only once. Like-named read-outs stand apart in the source and are kept apart here. Marks after values point to notes of the source that are not given here.

Assays:
[1] = Protonation constants by potentiometric titration in H2O/DMSO; assay type: physicochemical; details: for pKa: H2O/DMSO (v/v 30:70) solution
How it was run: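 Ligand (10−4–10−5 M, from DMSO solutions) titrated in H2O/DMSO 30:70 v/v at I = 0.1 (KCl), 25 °C, under argon. Automated titration with carbonate-free KOH standardised against potassium hydrogen phthalate. Read on a glass electrode with Ag/AgCl reference; 120–150 points per titration; pKw 17.16. Constants from nonlinear least-squares refinement of the potentiometric data.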

[2] = assay type: physicochemical; details: I = 0.1 M (KCl), T = 298 K, H2O/DMSO v/v 30:70; for Log β 1 1–3 (stability constant of Fe^III complex): 5a value by potentiometric and spectrophotometric titrations; for Log β 1 1–2 (stability constant of Fe^III complex): potentiometric and spectrophotometric titrations
How it was run: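 Performed in H2O/DMSO 30:70 v/v […], I = 0.1 (KCl), 25 °C under argon. Ligand at 10−4–10−5 M with EDTA-standardised FeCl3 at metal:ligand ratios 1:3, 1:2 and 1:1. Potentiometric and spectrophotometric titrations covered pH 1–13. For spectrophotometry, acidified FeIII–ligand solutions were titrated with KOH to pH 6.5, recording UV-visible spectra after each addition at 25.0 °C. pKw 17.16.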

[3] = tested on: human hepatocarcinoma HepaRG cells; test: SDH activity; assay type: cell-based
[4] = tested on: human hepatocarcinoma HepaRG cells; test: Extracellular LDH leakage; assay type: cell-based; details: 72 h; for % LDH/control with Fe^III 20 μM / % LDH/control without Fe^III: cell supernatant
HUVEC [5] = test: BrdU assay, HUVEC survival; assay type: cell-based, human; details: 48 h; for effect on HUVEC survival: 10^−8 to 10^−5 M
How it was run: (§1)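 Survival version of the BrdU kit assay. HUVEC (2 × 10^4/well) in 1 % FBS; MDA-MB-231 (1.5 × 10^4/well) in 0 % FBS; triplicate wells. After 24 h serum-free phenol-red-free synchronisation, cells exposed 48 h to test compound at 10−8–10−5 M. BrdU (0.01 mM final) added, re-incubated 2–24 h, OD at 450 and 595 nm. Normalised to untreated controls after background subtraction.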

MDA-MB-231 cells [6] = test: BrdU assay, MDA-MB-231 cell survival; assay type: cell-based; details: 48 h; for effect on MDA-MB-231 cell survival: 10^−8 to 10^−5 M
How it was run: as §1

HUVEC [7] = test: BrdU assay, HUVEC proliferation; assay type: cell-based, human; details: 48 h; for effect on HUVEC proliferation: 10^−8 to 10^−5 M
How it was run: (§2)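 HUVECs grown on 0.2 % gelatin in M199 with 20 % FBS and ECGS, passages 2–5. HUVEC seeded at 2 × 10^4 and MDA-MB-231 at 1.5 × 10^4 cells/well, in triplicate. Next day, G1-synchronised 24 h in serum-free phenol-red-free medium. Test compound (10−8–10−5 M) given in 10 % FBS for 48 h. BrdU (0.01 mM final) added for 2–24 h; OD read at 450/595 nm. Values background-subtracted and normalised to untreated controls.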

MDA-MB-231 cells [8] = test: BrdU assay, MDA-MB-231 cell proliferation; assay type: cell-based; details: 48 h; for effect on MDA-MB-231 cell proliferation: 10^−8 to 10^−5 M
How it was run: as §2

HUVEC [9] = test: Wound-healing assay, HUVEC migration; assay type: cell-based, human; details: 16 h; for effect on HUVEC migration versus control: 10^−6 to 10^−5 M
How it was run: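 HUVECs (4 × 10^5/well) plated on 0.2 % gelatin; wound made after 24 h on the confluent layer. Cells then treated 16 h with test compound (10−5 to 10−6 M) in phenol-red-free M199 with 10 % FBS and photographed at 16 h. Genistein 30 μg mL−1 and EGF 50 ng mL−1 as references. At least three experiments; mean ± SEM; ANOVA/Student's test.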

HUVEC [10] = test: Matrigel assay, HUVEC capillary-tube formation; assay type: cell-based, human; details: 16 h; for effect on HUVEC capillary tube formation versus control: 10^−6 to 10^−5 M
How it was run: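 Forty thousand HUVECs seeded on Matrigel in M199 with 10 % FBS containing test compound (10−5 to 10−6 M) and incubated 16 h. Capillary network length quantified by image analysis of micrographs. Untreated cells as control; genistein 30 μg mL−1 (inhibitor) and EGF 50 ng mL−1 (activator) as references. At least three separate experiments; mean ± SEM; ANOVA and Student's test.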

[11] = reported in the literature; cited from earlier work
[12] = reported value; cited from earlier work
[13] = log D determination by micro-HPLC; assay type: physicochemical; details: for log D: pH 7, n-octanol/phosphate buffer, HPLC
[14] = I = 0.1 M (KCl), T = 298 K, H2O/DMSO v/v 30:70
[15] = read-out: SDH, IC50 without Fe^III, HepaRG cells, 72 h treatment, MTT assay

Row | SMILES | Log β 0 1–1 (overall protonation constant) [1, 14] | Log β 0 1–2 (overall protonation constant) [1, 14] | Log β 0 1–3 (overall protonation constant) [1, 14] | Log β 1 2–6 (stability constant of Fe^III complex) [2] | Log β 1 1–3 (stability constant of Fe^III complex) [2] | Log β 1 1–2 (stability constant of Fe^III complex) [2] | % LDH/control with Fe^III 20 μM ([4]; compound 10 μM) | % LDH/control without Fe^III ([4]; compound 10 μM) | % LDH/control with Fe^III 20 μM ([4]; compound 100 μM) | % LDH/control without Fe^III ([4]; compound 100 μM) | effect on HUVEC survival (HUVEC [5]) | effect on MDA-MB-231 cell survival (MDA-MB-231 cells [6]) | effect on HUVEC proliferation (HUVEC [7]) | effect on MDA-MB-231 cell proliferation (MDA-MB-231 cells [8]) | effect on HUVEC migration versus control (HUVEC [9]) | effect on HUVEC capillary tube formation versus control (HUVEC [10]) | log D [13] | pKa1 [1, 14] | pKa2 [1, 14] | pKa3 [1, 14] | other results
1 | O=C(O)c1ccc(-n2nc(-c3ccccc3O)nc2-c2ccccc2O)cc1 [ICL670, deferasirox, reference compound] | −5.56(5) | −16.55(7) | −29.53(7) | −20.35(8) | −6.48(9) | −1.06(9) ^[c] | 80 ±5% | 87 ±7% | 88 ±1% | 101 ±13% | did not show any effect | did not show any effect | did not show any effect | did not show any effect | did not show any effect | did not show any effect |  |  |  |  | pKa ([1]; pKa1, I = 0.1 M (KCl), T = 298 K, H2O/DMSO v/v 30:70): 5.56; pKa ([1]; pKa2, I = 0.1 M (KCl), T = 298 K, H2O/DMSO v/v 30:70): 11; pKa ([1]; pKa3, I = 0.1 M (KCl), T = 298 K, H2O/DMSO v/v 30:70): 13; Log β 1 2–5 (stability constant of Fe^III complex) [2]: −13.72(9); IC50 ([3]; Homo sapiens, HepaRG, 72 h, read-out: SDH, IC50 with Fe^III 20 μM): 61 ± 7 µM; IC50 ([3]; Homo sapiens, HepaRG, 72 h, read-out: SDH, IC50 without Fe^III): 11 ± 4 µM; pFe [11]: 23.5; log D [12]: −0.1
2 | O=C(CCOCCOc1c2cccc1Cc1cccc(c1O)Cc1cccc(c1OCCOCCC(=O)Nc1ccc(-n3nc(-c4ccccc4O)nc3-c3ccccc3O)cc1)Cc1cccc(c1O)C2)Nc1ccc(-n2nc(-c3ccccc3O)nc2-c2ccccc2O)cc1 [5b, 25,27-Bis-{1-[2-(2-{4-[3,5-bis(2-hydroxyphenyl)-1,2,4-triazol-1-yl]-phenyl}carbamoylethoxy)ethoxy]}-26,28-dihydroxycalix[4]arene] | −9.88(3) | −21.11(3) | −33.21(3) |  | −5.08(6) | −2.35(8) ^[c] | 91 ±11% | 76 ±4% | 69 ±6% | 103 ±2% | did not show any effect | did not show any effect | did not show any effect | did not show any effect | did not show any effect | did not show any effect | 3.49 (±0.05) | 9.88 | 11.23 | 12.10 | reduction of the lipophilicity in comparison with 5a ([13]; from log D at pH 7): about 12 fold; Log β 0 1–4 (overall protonation constant) [1, 14]: −46.38(6); Log β 0 1–5 (overall protonation constant) [1, 14]: −59.85(4); pKa4 [1, 14]: 13.17; pKa5 [1, 14]: 13.47; IC50 [3, 15]: 90 ± 7 µM; membrane diffusion / presence in intracellular medium after cell lysis (HepaRG cells): found in the intracellular medium
3 | Oc1c2cccc1Cc1cccc(c1O)Cc1cccc(c1O)Cc1cccc(c1O)C2 [compound 6, calix[4]arene] |  |  |  |  |  |  |  |  |  |  |  |  |  |  |  |  |  |  |  |  | pKa (easily deprotonated site of the calix[4]arene core) ([1]; acid–base properties in solution): 4.6
4 | O=C(CCOCCOc1c2cccc1Cc1cccc(c1O)Cc1cccc(c1O)Cc1cccc(c1O)C2)Nc1ccc(-n2nc(-c3ccccc3O)nc2-c2ccccc2O)cc1 [5a, 25-{1-[2-(2-{4-[3,5-Bis-(2-hydroxyphenyl)-1,2,4-triazol-1-yl]phenyl}carbamoylethoxy)ethoxy]}-26,27,28-trihydroxycalix[4]arene] | −6.67(2) | −17.12(2) | −29.63(2) | −19.23(8) | −1.74(1) ^[c] |  | 67 ±6% | 105% and 105 ±11% | 187 ±5% | 200 ±15% |  |  |  |  |  |  | 4.59 (±0.06) | 6.67 | 10.45 | 12.51 | concentrations at which the compound is cytostatic ([3]; HepaRG cells, 72 h, deduced from dose–effect curves): lower than 10 μM; SDH value relative to the control ([3]; compound 10 μM, HepaRG cells, 72 h): 6%; IC50 [3, 15]: 6 ± 1 µM; concentrations inducing a cytotoxic effect (membrane damage, LDH leakage) ([4]; deduced from dose–effect curves): higher than 10 μM; decrease of HUVEC survival versus control (HUVEC [5]; 10^−5 M): 65%; decrease of HUVEC survival versus control (HUVEC [5]; 10^−6 M): 56%; decrease of HUVEC survival versus control (HUVEC [5]; 10^−7 M): 28%; decrease of MDA-MB-231 survival versus control (MDA-MB-231 cells [6]; 10^−5 M): 58%; decrease of MDA-MB-231 survival versus control (MDA-MB-231 cells [6]; 10^−6 M): 51%; reduction of HUVEC proliferation versus control (HUVEC [7]; 10^−5 M): 74%; reduction of HUVEC proliferation versus control (HUVEC [7]; 10^−6 M): 51%; reduction of HUVEC proliferation versus control (HUVEC [7]; 10^−7 M): 46%; decrease of MDA-MB-231 cell proliferation versus control (MDA-MB-231 cells [8]; 10^−5 M): 73%; decrease of MDA-MB-231 cell proliferation versus control (MDA-MB-231 cells [8]; 10^−6 M): 62%; decrease of MDA-MB-231 cell proliferation versus control (MDA-MB-231 cells [8]; 10^−7 M): 33%; reduction of HUVEC migration versus control (HUVEC [9]; 10^−5 M): 59%; reduction of HUVEC migration versus control (HUVEC [9]; 10^−6 M): 51%; decrease of HUVEC ability to form capillary tubes versus control (HUVEC [10]; 10^−5 M): 48%; decrease of HUVEC ability to form capillary tubes versus control (HUVEC [10]; 10^−6 M): 42%; membrane diffusion / presence in intracellular medium after cell lysis (HepaRG cells): found in the intracellular medium
